A short description of data set [1]: Cytotoxicity against human HT-29 cells measured after 12 hrs by CellTiter-Glo Luminescent assay. Type of data set: cell-based. Background: Cellular ATP, detected with luciferase, serves as a proxy for viable cell number.
The target of data set [2] is Receptor-interacting serine/threonine-protein kinase 3 (Homo sapiens, UniProt Q9Y572). In words: Inhibition of RIPK3 phosphorylation in human HT-29 cells assessed as reduction in TNFalpha/smac mimetic/Z-VAD-fmk-induced necrosome formation at 1 uM treated prior to TNFalpha/smac mimetic/Z-VAD-fmk stimulation and measured after 4 hrs by immunoprecipitation based assay. Type of data set: cell-based. An outline of the steps:
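HT-29 cells treated with 1 μM compound or DMSO for 4 h, then lysed in M2 buffer. Lysates immunoprecipitated overnight at 4 °C with anti-RIPK1 (1 μg) on protein A/G agarose. Bound proteins boiled off and resolved on 4–20% SDS gels, then immunoblotted.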

The subject of data set [3] is HT-29. In words: Effect on TNFalpha/smac mimetic-induced apoptosis in human HT-29 cells at 3 uM treated prior to TNFalpha/smac mimetic stimulation and measured after 20 hrs by cell-Titer Glo luminescent cell viability assay. The following applies: ht-29, 20 h.
Data set [4] deals with Mus musculus. Description: Protection against TNFalpha/Z-VAD-fmk-induced C57BL/6J mouse model of systemic inflammatory response syndrome assessed as increase in body temperature at 5 to 50 mg/kg, po administered via gavage 2 hrs prior to Z-VAD-fmk addition for 15 mins followed by TNFalpha stimulation for 1 hr and subsequent Z-VAD-fmk addition meaured up to 50 hrs post TNFalpha stimulation by electric thermometer. Type of data set: functional, organism-based. An outline of the steps:
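Female C57BL/6 mice, fasted overnight, n=10 per group. Compound given by oral gavage at 5, 25 or 50 mg/kg 2 h before TNF. z-VAD-fmk 180 µg i.p., then 15 min later mTNF-α 400 µg/kg i.v. in endotoxin-free PBS, then a further 70 µg z-VAD-fmk i.p. 1 h later. Body temperature and survival followed, compared with vehicle by one-way ANOVA.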

The target in data set [5] is Hepatocyte growth factor receptor (Homo sapiens) (UniProt P08581). In words: Inhibition of wild-type human partial length MET (D1010 to S1367 residues) expressed in bacterial expression system assessed as enzyme remaining activity at 1000 nM by Kinomescan method relative to control.
Hepatocyte growth factor receptor (Homo sapiens), sequence (P08581 whole entry, the tested form may be a part): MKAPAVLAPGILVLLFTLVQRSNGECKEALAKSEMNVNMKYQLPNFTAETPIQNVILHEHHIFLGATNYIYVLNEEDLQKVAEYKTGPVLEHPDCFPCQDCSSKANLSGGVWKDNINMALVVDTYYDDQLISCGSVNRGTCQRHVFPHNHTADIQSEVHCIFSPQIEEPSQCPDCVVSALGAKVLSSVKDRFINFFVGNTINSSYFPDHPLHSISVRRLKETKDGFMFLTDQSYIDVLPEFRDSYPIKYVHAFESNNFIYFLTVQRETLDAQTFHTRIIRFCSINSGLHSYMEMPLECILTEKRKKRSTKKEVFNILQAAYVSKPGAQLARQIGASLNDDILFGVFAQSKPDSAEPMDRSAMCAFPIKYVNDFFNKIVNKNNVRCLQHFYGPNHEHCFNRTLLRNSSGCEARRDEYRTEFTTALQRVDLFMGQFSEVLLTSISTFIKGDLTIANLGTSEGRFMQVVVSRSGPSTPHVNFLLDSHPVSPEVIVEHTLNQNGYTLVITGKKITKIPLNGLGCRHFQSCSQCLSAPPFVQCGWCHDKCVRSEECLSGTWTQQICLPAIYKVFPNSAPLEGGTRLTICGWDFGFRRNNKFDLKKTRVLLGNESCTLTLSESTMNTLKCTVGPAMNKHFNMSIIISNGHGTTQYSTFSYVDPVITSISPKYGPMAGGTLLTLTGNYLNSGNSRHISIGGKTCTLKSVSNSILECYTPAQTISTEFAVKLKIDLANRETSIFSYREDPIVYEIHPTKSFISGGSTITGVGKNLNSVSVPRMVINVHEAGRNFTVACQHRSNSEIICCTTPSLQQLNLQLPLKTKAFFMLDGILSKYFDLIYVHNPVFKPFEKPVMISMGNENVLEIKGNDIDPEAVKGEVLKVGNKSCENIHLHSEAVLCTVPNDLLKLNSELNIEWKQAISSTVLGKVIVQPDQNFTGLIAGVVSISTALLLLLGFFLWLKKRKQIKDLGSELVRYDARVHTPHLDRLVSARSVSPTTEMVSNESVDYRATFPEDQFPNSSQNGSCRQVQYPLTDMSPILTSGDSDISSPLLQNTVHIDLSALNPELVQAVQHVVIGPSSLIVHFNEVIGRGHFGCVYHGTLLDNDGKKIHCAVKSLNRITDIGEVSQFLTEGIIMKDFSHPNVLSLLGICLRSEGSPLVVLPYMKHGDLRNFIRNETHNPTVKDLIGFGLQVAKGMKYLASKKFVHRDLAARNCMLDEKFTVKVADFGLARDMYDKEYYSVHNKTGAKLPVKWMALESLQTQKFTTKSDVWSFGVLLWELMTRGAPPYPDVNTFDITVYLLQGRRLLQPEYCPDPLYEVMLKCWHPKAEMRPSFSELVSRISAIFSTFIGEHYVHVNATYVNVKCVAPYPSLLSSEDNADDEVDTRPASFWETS
Data set [6] has as its target Mixed lineage kinase domain-like protein (Homo sapiens) (UniProt Q8NB16). In words: Inhibition of MLKL phosphorylation in TNFalpha/smac mimetic/Z-VAD-fmk stimulated human HT-29 cells at 1 uM treated prior to TNFalpha/smac mimetic/Z-VAD-fmk stimulation and measured after 2 to 4 hrs by SDS-PAGE based immunoblot assay. It is filed as cell-based. In general terms: A western blot detects proteins with antibodies after separation by electrophoresis.

Data set [7] deals with T1, Receptor-interacting serine/threonine-protein kinase 1 (Homo sapiens, UniProt Q13546).
T1 sequence (Q13546 whole entry): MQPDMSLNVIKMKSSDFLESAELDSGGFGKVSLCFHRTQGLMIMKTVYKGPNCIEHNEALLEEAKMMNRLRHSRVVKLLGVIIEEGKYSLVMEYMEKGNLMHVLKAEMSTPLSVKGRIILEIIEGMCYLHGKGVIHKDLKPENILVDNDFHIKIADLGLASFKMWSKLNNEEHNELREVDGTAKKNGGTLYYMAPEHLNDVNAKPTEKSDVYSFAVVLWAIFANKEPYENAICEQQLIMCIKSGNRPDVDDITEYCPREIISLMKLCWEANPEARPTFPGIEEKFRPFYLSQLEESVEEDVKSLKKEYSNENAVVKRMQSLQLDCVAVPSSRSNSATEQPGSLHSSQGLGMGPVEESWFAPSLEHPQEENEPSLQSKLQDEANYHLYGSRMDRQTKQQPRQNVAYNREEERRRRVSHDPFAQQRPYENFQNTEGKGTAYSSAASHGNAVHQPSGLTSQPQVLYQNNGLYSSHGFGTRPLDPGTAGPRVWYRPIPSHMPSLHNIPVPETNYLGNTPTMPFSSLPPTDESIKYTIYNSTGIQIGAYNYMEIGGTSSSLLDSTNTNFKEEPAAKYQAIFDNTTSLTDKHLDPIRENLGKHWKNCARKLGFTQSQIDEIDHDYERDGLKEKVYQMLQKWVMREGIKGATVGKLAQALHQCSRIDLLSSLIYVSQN
In words: Binding affinity to wild-type human partial length RIPK1 (M1 to K305 residues) expressed in bacterial expression system after 1 hr by quantitative PCR based KINOMEscan assay. An outline of the steps: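 KINOMEscan competition binding. Bound kinase eluted with 0.5 μM nonbiotinylated ligand for 30 min and quantified by qPCR. Duplicates averaged.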

Data set [8] can be described thus: Clearance in Sprague-Dawley rat at 1 mg/kg, iv by LC-tandem mass spectrometry analysis. It is filed as ADME, organism-based. The following applies: in vivo. The method, boiled down: (§1)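 Male Sprague-Dawley rats dosed once i.v. at 1 mg/kg or intragastrically at 5 mg/kg. Compound dissolved in 5% DMSO, 10% Tween 80, 75% physiological saline at 0.2 and 1 mg/mL. Blood taken at several time points, plasma spun at 4 °C, stored at -80 °C, assayed by LC/MS/MS. Parameters from individual animals by noncompartmental analysis.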

For data set [9], the system named is Epidermal growth factor receptor (Homo sapiens), P00533 [L858R]. In words: Inhibition of wild-type human partial length EGFR L858R mutant (R669 to V1011 residues) expressed in bacterial expression system assessed as enzyme remaining activity at 1000 nM by Kinomescan method relative to control. An outline of the steps: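 KINOMEscan binding competition. […] Incubation was 1 h at room temperature with shaking, then bead wash and elution with 0.5 μM nonbiotinylated ligand for 30 min. Eluted kinase was quantified by qPCR. Compound was diluted from 40× DMSO stocks to 1000 nM final.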

In data set [10] the target is Mitogen-activated protein kinase 8 (Homo sapiens) (UniProt P45983). Description: Inhibition of wild-type human full length JNK1 (M1 to Q384 residues) expressed in mammalian expression system assessed as enzyme remaining activity at 1000 nM by Kinomescan method relative to control.
Mitogen-activated protein kinase 8 (Homo sapiens), sequence (P45983 whole entry, the tested form may be a part): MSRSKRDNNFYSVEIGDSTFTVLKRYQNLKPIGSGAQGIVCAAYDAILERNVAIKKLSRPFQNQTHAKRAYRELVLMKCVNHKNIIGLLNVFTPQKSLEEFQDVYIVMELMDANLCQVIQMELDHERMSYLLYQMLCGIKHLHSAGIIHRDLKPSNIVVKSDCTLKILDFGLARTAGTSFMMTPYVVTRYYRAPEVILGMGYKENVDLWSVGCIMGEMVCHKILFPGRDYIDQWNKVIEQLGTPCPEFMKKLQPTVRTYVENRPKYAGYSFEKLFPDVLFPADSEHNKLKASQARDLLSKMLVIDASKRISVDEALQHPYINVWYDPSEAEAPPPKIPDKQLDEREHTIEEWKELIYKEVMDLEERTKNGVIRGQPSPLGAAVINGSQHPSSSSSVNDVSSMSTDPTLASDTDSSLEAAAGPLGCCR
Data set [11] is filed under the species Homo sapiens. In words: Selectivity ratio of Kd for human partial length RIPK1 (M1 to K305 residues) expressed in bacterial expression system to Kd for wild-type human partial length RIPK3 (M1 to Q307 residues) expressed in bacterial expression system.
The nature of data set [12]: Half-life in Sprague-Dawley rat at 5 mg/kg, po by LC-tandem mass spectrometry analysis. It is filed as ADME, organism-based. To be noted: in vivo. An outline of the steps:
as §1

Data set [13] concerns the target Inhibitor of nuclear factor kappa-B kinase subunit alpha (Homo sapiens) (UniProt O15111). Description: Inhibition of wild-type human full length IKK-alpha (M1 to E745 residues) expressed in mammalian expression system assessed as enzyme remaining activity at 1000 nM by Kinomescan method relative to control.
Data set [14] has as its target MAP kinase-activated protein kinase 2 (Homo sapiens) (UniProt P49137). In words: Inhibition of wild-type human partial length MAPKAPK2 (V48 to D345 residues) expressed in bacterial expression system assessed as enzyme remaining activity at 1000 nM by Kinomescan method relative to control.
In data set [15] the target is Cyclin-dependent kinase 2 (Homo sapiens) (UniProt P24941). Description: Inhibition of wild-type human full length CDK2 (M1 to L298 residues) expressed in bacterial expression system assessed as enzyme remaining activity at 1000 nM by Kinomescan method relative to control.
Data set [16] can be described thus: Oral bioavailability in Sprague-Dawley rat at 5 mg/kg by LC-tandem mass spectrometry analysis. It is filed as ADME, organism-based. The following applies: in vivo. An outline of the steps:
as §1

Calls of active or inactive are those of the source. No cut-off for these calls is given here. Some results are limits rather than exact numbers.

Mixed lineage kinase domain-like protein (Homo sapiens), sequence (Q8NB16 whole entry, the tested form may be a part): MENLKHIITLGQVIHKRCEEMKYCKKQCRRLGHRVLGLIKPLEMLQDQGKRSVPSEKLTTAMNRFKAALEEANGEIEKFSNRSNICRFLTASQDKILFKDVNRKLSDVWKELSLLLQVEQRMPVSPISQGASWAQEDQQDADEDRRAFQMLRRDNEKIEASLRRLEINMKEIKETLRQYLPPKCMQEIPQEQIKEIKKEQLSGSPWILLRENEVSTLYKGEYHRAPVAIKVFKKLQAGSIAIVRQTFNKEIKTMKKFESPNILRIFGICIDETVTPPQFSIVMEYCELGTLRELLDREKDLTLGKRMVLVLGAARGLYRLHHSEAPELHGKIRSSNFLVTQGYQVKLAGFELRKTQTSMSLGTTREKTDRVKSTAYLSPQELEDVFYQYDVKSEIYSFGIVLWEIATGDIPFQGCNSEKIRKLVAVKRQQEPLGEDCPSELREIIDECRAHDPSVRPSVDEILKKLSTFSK
Receptor-interacting serine/threonine-protein kinase 3, sequence (Q9Y572 whole entry, looked up): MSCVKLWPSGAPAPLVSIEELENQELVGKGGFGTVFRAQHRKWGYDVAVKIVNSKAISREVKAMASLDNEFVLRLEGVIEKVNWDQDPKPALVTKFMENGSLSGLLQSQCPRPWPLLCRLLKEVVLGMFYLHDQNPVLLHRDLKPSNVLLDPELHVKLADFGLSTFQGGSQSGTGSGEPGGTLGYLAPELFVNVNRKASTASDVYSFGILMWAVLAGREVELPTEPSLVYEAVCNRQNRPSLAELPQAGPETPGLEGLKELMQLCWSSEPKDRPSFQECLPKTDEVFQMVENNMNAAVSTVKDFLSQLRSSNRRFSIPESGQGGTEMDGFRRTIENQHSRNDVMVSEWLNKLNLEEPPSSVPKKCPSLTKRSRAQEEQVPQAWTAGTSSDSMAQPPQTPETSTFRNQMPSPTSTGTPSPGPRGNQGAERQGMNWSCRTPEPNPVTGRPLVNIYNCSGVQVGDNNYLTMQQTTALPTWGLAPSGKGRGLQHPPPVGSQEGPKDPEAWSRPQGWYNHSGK
Inhibitor of nuclear factor kappa-B kinase subunit alpha (Homo sapiens), sequence (O15111 whole entry, the tested form may be a part): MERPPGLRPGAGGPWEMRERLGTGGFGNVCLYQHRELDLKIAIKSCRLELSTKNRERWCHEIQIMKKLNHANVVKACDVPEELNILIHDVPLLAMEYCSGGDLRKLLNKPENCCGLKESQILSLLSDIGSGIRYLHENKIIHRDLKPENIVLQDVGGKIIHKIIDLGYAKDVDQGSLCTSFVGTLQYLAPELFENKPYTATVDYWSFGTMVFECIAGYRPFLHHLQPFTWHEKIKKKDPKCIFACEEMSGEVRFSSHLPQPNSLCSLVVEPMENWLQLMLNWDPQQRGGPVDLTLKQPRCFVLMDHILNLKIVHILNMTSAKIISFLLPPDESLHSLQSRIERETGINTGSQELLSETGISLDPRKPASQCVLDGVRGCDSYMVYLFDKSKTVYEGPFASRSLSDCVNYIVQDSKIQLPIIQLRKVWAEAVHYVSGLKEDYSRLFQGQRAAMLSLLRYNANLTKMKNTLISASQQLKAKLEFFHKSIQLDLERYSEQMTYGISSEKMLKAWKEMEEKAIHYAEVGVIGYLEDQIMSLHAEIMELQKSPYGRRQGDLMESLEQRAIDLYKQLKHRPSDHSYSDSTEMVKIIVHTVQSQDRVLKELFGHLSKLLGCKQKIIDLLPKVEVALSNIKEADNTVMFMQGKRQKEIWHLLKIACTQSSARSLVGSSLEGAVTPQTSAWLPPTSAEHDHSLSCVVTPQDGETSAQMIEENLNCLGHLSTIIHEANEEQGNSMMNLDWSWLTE
MAP kinase-activated protein kinase 2 (Homo sapiens), sequence (P49137 whole entry, looked up, the tested form may be a part): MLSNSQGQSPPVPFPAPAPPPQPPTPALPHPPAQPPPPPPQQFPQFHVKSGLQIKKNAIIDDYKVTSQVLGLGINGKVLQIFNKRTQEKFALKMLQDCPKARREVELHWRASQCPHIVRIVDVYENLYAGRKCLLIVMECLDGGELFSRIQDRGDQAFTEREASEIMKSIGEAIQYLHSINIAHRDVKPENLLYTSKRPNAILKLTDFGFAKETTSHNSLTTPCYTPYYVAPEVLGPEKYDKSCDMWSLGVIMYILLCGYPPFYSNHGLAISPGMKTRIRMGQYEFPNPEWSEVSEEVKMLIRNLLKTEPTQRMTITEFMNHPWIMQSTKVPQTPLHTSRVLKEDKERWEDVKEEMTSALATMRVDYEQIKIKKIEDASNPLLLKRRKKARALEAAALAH

Take `O=C(Nc1cccc(Br)c1)Nc1cc(Oc2ccc3nc(NC(=O)C4CC4)sc3c2)ccc1F`: in data set [1], the CC50 at 12 h is above 50 µM. The inhibition entry in data set [2] and in data set [6] was “Active” in each case. Also, the Activity entry in data set [3] was “Non-Toxic”; in [5], 14%; in data set [9], 61%; in [10], 79%; in data set [13], 100%; in [14], 100%. Further, the Activity in data set [15] was determined as 93%. For the same compound, in data set [4], the result was Active. For the same compound, the dissociation constant (Kd) in data set [7] is above 5 µM. The same compound returned a clearance in data set [8] of 2.6 mL/min/kg. Further, the Ratio in data set [11] is above 61.7. Also, in data set [12], the half-life was 15.2 h. For the same compound, in data set [16], the bioavailability stood at 25.2%.

The term CC50 denotes the concentration that lowers cell viability or growth by half. Higher therefore signals better tolerance by the cells. What is called Kd is the free concentration of one partner at which half of the binding sites on the other are occupied at equilibrium, for simple one-to-one binding. What is called clearance is the rate of elimination divided by the concentration. Broadly, the half-life is how long it takes for the measured level to halve. A lower half-life goes with fast loss. The term bioavailability denotes the share of a dose that reaches the circulation, judged against a reference dose that is usually intravenous. A low value points to poor availability.

The values above are taken from ChEMBL document CHEMBL4406794, “N-(7-Cyano-6-(4-fluoro-3-(2-(3-(trifluoromethyl)phenyl)acetamido)phenoxy)benzo[d]thiazol-2-yl)cyclopropanecarboxamide (TAK-632) Analogues as Novel Necroptosis Inhibitors by Targeting Receptor-Interacting Protein Kinase 3 (RIPK3): Synthesis, Structure-Activity Relationships, and in Vivo Efficacy” (J Med Chem, 2019).
